The values below come from the array DNA melting data of Ke et al. (doi:10.1101/2024.01.08.574731).

Series [1] in a line: melting temperature; fluorescence melt of hairpins on a sequencing array, two-state fit, raised by 9.35 °C to match UV melts. Conditions: sodium 0.088 M. Put shortly:
(§1)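 Melting temperature and folding enthalpy were obtained by bootstrapped two-state fitting. Fits used Cy3 fluorescence of library hairpins with annealed Cy3 and quencher oligos on a sequenced MiSeq flow cell, imaged in 50 mM Na-HEPES pH 8.0, 25 mM NaCl in 2.5 °C steps up to 60 °C and normalised to pre-quench Cy3 and control constructs. Four replicates were combined by inverse-variance weighting, and fitted temperatures were raised by 9.35 °C to match UV melts.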

A short description of series [2]: folding enthalpy; higher = less favourable; fluorescence melt of hairpins on a sequencing array, two-state fit. Conditions: sodium 0.088 M. The procedure, abridged:
as §1

Regarding GCGAGGAAACTCGC (((((....))))), the Tm in series [1] is 66.4 °C. In series [2], the folding enthalpy was -32.6 kcal/mol.
Regarding GCGAGGACGAAAGTCCGC (((..(((....)))))), the Tm in series [1] is 56.2 °C. Also, the folding enthalpy in series [2] was -8.47 kcal/mol.
Turning to GCGAGGCCTCGC ((((....)))), the Tm in series [1] was 62.8 °C. Moreover, in series [2], the folding enthalpy was -46 kcal/mol.
On the same counts, the results for GCGAGGCGAAAGCATAGC ((.(.((....)).).)) are 55.6 °C and -21.2 kcal/mol.
On the same counts, the results for GCGAGGCGAAAGCCCAGC ((..(((....)))..)) are 63.4 °C and -10.4 kcal/mol.
For GCGAGGCGAAAGCCGGGC ((..(((....)))..)), the Tm in series [1] worked out at 65.7 °C. Moreover, in series [2], the folding enthalpy was -20.8 kcal/mol.
On the same counts, the results for GCGAGGGGAAACCCTTGC ((.((((....)))).)) are 55.6 °C and -35.8 kcal/mol.
On the same counts, the results for GCGAGTATCGC ((((...)))) are 58.4 °C and -18.7 kcal/mol.
On the same counts, the results for GCGAGTATTCGC ((((....)))) are 57.2 °C and -26.6 kcal/mol.
Turning to GCGAGTCTTCGC ((((....)))), in series [1], the Tm was 57.2 °C. Also, in series [2], the folding enthalpy was -26.2 kcal/mol.
Turning to GCGAGTGCTCGC ((((....)))), in series [1], the Tm was determined as 52 °C. Moreover, the folding enthalpy in series [2] is -26.2 kcal/mol.
On the same counts, the results for GCGAGTTTTCGC ((((....)))) are 53.3 °C and -16.5 kcal/mol.
On the same counts, the results for GCGATAAATCGC ((((....)))) are 49.8 °C and -19.3 kcal/mol.
On the same counts, the results for GCGATAACGAAAGTTCGC (((..(((....)))))) are 51.1 °C and -28.2 kcal/mol.
With GCGATACCGAAAGGTCGC (((..(((....)))))), the Tm in series [1] amounted to 54.3 °C. In series [2], the folding enthalpy is -29.3 kcal/mol.
In the case of GCGATACGAAAGTAACGC (((.(((....))).))), the Tm in series [1] was found to be 57.9 °C. Besides, in series [2], the folding enthalpy was -41.5 kcal/mol.
On the same counts, the results for GCGATAGGAAACTATCAC (.(((((....))))).) are 35.9 °C and -18.4 kcal/mol.
On the same counts, the results for GCGATAGGAAACTGTCGC ((((.((....)).)))) are 54.5 °C and -50.7 kcal/mol.
As to GCGATATCGAAAGATCGC (((..(((....)))))), the Tm in series [1] was 50.1 °C. For the same sequence, the folding enthalpy in series [2] is -30.7 kcal/mol.
On the same counts, the results for GCGATATTCGC ((((...)))) are 51.9 °C and -17.2 kcal/mol.
On to GCGATCCTTCGC ((((....)))), for which the Tm in series [1] is 53.7 °C. In series [2], the folding enthalpy is -24.6 kcal/mol.
On the same counts, the results for GCGATCGAAAGATGCGC ((((((....))).))) are 53.6 °C and -27.8 kcal/mol.
On the same counts, the results for GCGATCTATCGC ((((....)))) are 55.5 °C and -31 kcal/mol.
On the same counts, the results for GCGATCTTTCGC ((((....)))) are 51.4 °C and -27.5 kcal/mol.
With GCGATGAAAATCGC (((((....))))), in series [1], the Tm was found to be 61.6 °C. Also, the folding enthalpy in series [2] was -31.7 kcal/mol.
On the same counts, the results for GCGATGAATCGC ((((....)))) are 52.4 °C and -26.2 kcal/mol.
Turning to GCGATGCGAAAGCAAGGC ((..(((....)))..)), in series [1], the Tm was 42.3 °C. The folding enthalpy in series [2] was -17.2 kcal/mol.
GCGATGCGAAAGCACTGC ((..(((....)))..)): the Tm in series [1] stood at 45.2 °C. Besides, the folding enthalpy in series [2] is -19.1 kcal/mol.
On the same counts, the results for GCGATGCGAAAGCATAGC ((.((((....)))).)) are 66.7 °C and -31.1 kcal/mol.
On to GCGATGCTTCGC ((((....)))), for which, in series [1], the Tm was found to be 62.3 °C. The folding enthalpy in series [2] is -20.2 kcal/mol.
GCGATGGATCGC ((((....)))): the Tm in series [1] stood at 52.8 °C. The folding enthalpy in series [2] is -22.8 kcal/mol.
On the same counts, the results for GCGATGGCGAAAGCCCGC (((..(((....)))))) are 56.5 °C and -18.4 kcal/mol.
Regarding GCGATGGGAAACCACCGC (((.(((....))).))), in series [1], the Tm came to 51.1 °C. In addition, in series [2], the folding enthalpy was -48.5 kcal/mol.
On the same counts, the results for GCGATGGGAAACCATTGC ((.((((....)))).)) are 52.5 °C and -49.3 kcal/mol.
On the same counts, the results for GCGATGGGAAACCGTTGC ((.(.((....)).).)) are 42.7 °C and -28.8 kcal/mol.
On the same counts, the results for GCGATTATCGC ((((...)))) are 49 °C and -20.9 kcal/mol.
Turning to GCGATTATTCGC ((((....)))), the Tm in series [1] turned out to be 52.4 °C. Moreover, the folding enthalpy in series [2] is -25.1 kcal/mol.
On the same counts, the results for GCGATTCCGAAAGGACGC (((..(((....)))))) are 46 °C and -26.3 kcal/mol.
On the same counts, the results for GCGATTGGAAACAATTGC ((.((((....)))).)) are 49.7 °C and -35.4 kcal/mol.
